# Measured values as given in ChEMBL document CHEMBL1121372, “Synthesis and antihypertensive activity of 5-amino-2-pyridinecarboxylic acid derivatives” (1980).
# The source made the active and inactive calls. The calls are words filed in the database; no cut-off is given here.
# How the values were obtained:
# Rattus norvegicus [1] = assay: Antihypertensive effect in spontaneously hypertensive rat (SHR), expressed as fall in blood pressure (BP) at 50 mg/kg dose given orally; format: functional; conditions: route oral
# How it was run: (§1)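 Male SHR, about 16 weeks old, with systolic pressure above 150 mmHg, held in restraint cages. Tail-cuff occlusion was raised to 250 mmHg and then lowered, after 1 h acclimation and at least 3 baseline readings. Dosing was by daily gavage in 3% cornstarch/5% PEG-400/Tween 80 for 2 or 4 days, with 4–6 rats per drug. Readings at 1, 2, 3 and 24 h; peak fall reported.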
# Rattus norvegicus [2] = assay: The compound was tested for antihypertensive effect in spontaneously hypertensive rat (SHR), expressed as fall in blood pressure (BP) at 100 mg/kg dose given orally; Inactive; format: functional, organism-based; set-up: dose 100 mg/kg; how it was run: as §1
# Rattus norvegicus [3] = assay: The compound was tested for antihypertensive effect in spontaneously hypertensive rat (SHR), expressed as fall in blood pressure (BP) at 50 mg/kg dose given orally; Inactive; format: functional, organism-based; set-up: dose 50 mg/kg; how it was run: as §1
# Rattus norvegicus [4] = assay: The compound was tested for antihypertensive effect in spontaneously hypertensive rat (SHR), expressed as fall in blood pressure (BP) at 50 mg/kg dose given per orally; format: functional; conditions: route oral; how it was run: as §1
# Canis familiaris [5] = assay: Antihypertensive activity in unanesthetized renal hypertensive dogs measured as Heart Rate (HR) (beats/min) at 100 mg per kg dose after peroral administration on day 2 (p<0.05); format: functional, Canis lupus familiaris; conditions: route oral
# How it was run: (§2)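 Renal hypertensive dogs, unanesthetized. Test compound given orally once daily as a solid in a gelatin capsule. Blood pressure was taken at 1.5, 3, 6 and 24 h after each daily dose. Activity is the maximum change in mean blood pressure or heart rate over each daily session. Values are mean ± SE, with significance marked at p < 0.05.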
# Canis familiaris [6] = assay: Antihypertensive activity in unanesthetized renal hypertensive dogs measured as Heart Rate (HR) (beats/min) at 100 mg per kg dose after peroral administration on day1; format: functional, Canis lupus familiaris; conditions: route oral; how it was run: as §2
# Canis familiaris [7] = assay: Antihypertensive activity in unanesthetized renal hypertensive dogs measured as mean Blood Pressure at 100 mg per kg dose after peroral administration on day 2 (p<0.05); format: functional, Canis lupus familiaris; conditions: route oral; how it was run: as §2
# Rattus norvegicus [8] = assay: The compound was tested for antihypertensive effect in spontaneously hypertensive rat (SHR), expressed as fall in blood pressure (BP) at 100 mg/kg dose given orally; format: functional; conditions: route oral; how it was run: as §1
# Canis familiaris [9] = assay: Antihypertensive activity in unanesthetized renal hypertensive dogs measured as mean Blood Pressure at 100 mg per kg dose after peroral administration on day1; format: functional, Canis lupus familiaris; set-up: unit not given beside the values; conditions: route oral; how it was run: as §2
# Canis familiaris [10] = assay: Antihypertensive activity in unanesthetized renal hypertensive dogs measured as mean Blood Pressure at 100 mg per kg dose after peroral administration on day 2; format: functional, Canis lupus familiaris; conditions: route oral; how it was run: as §2
# Rattus norvegicus [11] = assay: The compound was tested for antihypertensive effect in spontaneously hypertensive rat (SHR), expressed as fall in blood pressure (BP) at 25 mg/kg dose given orally; format: functional; conditions: route oral; how it was run: as §1
# Rattus norvegicus [12] = assay: The compound was tested for antihypertensive effect in spontaneously hypertensive rat (SHR), expressed as fall in blood pressure (BP) at 50 mg/kg dose given orally; (3/3 dead); format: functional
# Canis familiaris [13] = assay: Antihypertensive activity in unanesthetized renal hypertensive dogs measured as Heart Rate (HR) (beats/min) at 100 mg per kg dose after peroral administration on day 2; format: functional, Canis lupus familiaris; conditions: route oral; how it was run: as §2
# Canis familiaris [14] = assay: Antihypertensive activity in unanesthetized renal hypertensive dogs measured as mean Blood Pressure at 100 mg per kg dose after peroral administration on day 2((p<0.05); format: functional, Canis lupus familiaris; conditions: route oral; how it was run: as §2
# Canis familiaris [15] = assay: Antihypertensive activity in unanesthetized renal hypertensive dogs measured as Heart Rate (HR) (beats/min) at 100 mg per kg dose after peroral administration on day 3; format: functional, Canis lupus familiaris; conditions: route oral; how it was run: as §2
# Canis familiaris [16] = assay: Antihypertensive activity in unanesthetized renal hypertensive dogs measured as mean Blood Pressure at 100 mg per kg dose after peroral administration on day 3; format: functional, Canis lupus familiaris; conditions: route oral; how it was run: as §2
structure (smiles),measurement,setting,value
COc1cccc(CNc2ccc(C(=O)O)nc2)c1,BP,Rattus norvegicus [1],>20 mmHg
CCOC(=O)Nc1ccc(C(=O)OC)nc1,BP,Rattus norvegicus [2],inactive
O=C(O)c1ccc(Nc2ccccc2)cn1,BP,Rattus norvegicus [3],inactive
NC(=O)c1ccc(NCc2ccc(F)cc2)cn1,BP,Rattus norvegicus [1],>40 mmHg
CCCCNc1ccc(C(=O)OC)nc1,BP,Rattus norvegicus [4],<20 mmHg
O=C(O)c1ccc(NCc2ccc(F)cc2)c[n+]1[O-],BP,Rattus norvegicus [1],>20 mmHg
CCC(=O)Nc1ccc(C(=O)O)nc1,BP,Rattus norvegicus [2],inactive
CCNC(=O)c1ccc(NCc2ccc(F)cc2)cn1,BP,Rattus norvegicus [3],inactive
CN(C)C(=O)c1ccc(NCc2ccc(F)cc2)cn1,BP,Rattus norvegicus [1],>60 mmHg
same,HR,Canis familiaris [5],112
same,Maximum change in heart rate,Canis familiaris [6],20
same,MBP,Canis familiaris [7],-67
Fc1ccc(CNc2ccc(C3N=NN=N3)nc2)cc1,BP,Rattus norvegicus [1],>60 mmHg
O=C(O)c1ccc(NS(=O)(=O)c2ccc(Cl)cc2)cn1,BP,Rattus norvegicus [2],inactive
COC(=O)c1ccc(N(C)Cc2cccc(Cl)c2)cn1,BP,Rattus norvegicus [1],>20 mmHg
CN(Cc1cccc(F)c1)c1ccc(C(=O)O)nc1,BP,Rattus norvegicus [1],>20 mmHg
O=Cc1ccc(NCc2cccc(Cl)c2)cn1,BP,Rattus norvegicus [1],>20 mmHg
Cc1cccc(CNc2ccc(C(=O)O)nc2)c1,BP,Rattus norvegicus [1],>20 mmHg
CN(Cc1cccc(Cl)c1)c1ccc(C(=O)O)nc1,BP,Rattus norvegicus [1],>80 mmHg
same,BP,Rattus norvegicus [8],>80 mmHg
same,MBP,Canis familiaris [9],-21
same,MBP,Canis familiaris [10],-25
same,BP,Rattus norvegicus [11],>40 mmHg
CN(Cc1cccc(Cl)c1)c1ccc(CO)nc1,BP,Rattus norvegicus [1],>40 mmHg
O=C(O)c1ccc(NCC2CCCCC2)cn1,BP,Rattus norvegicus [12],>20 mmHg
O=C(O)c1ccc(NCc2ccccc2Cl)cn1,BP,Rattus norvegicus [8],>60 mmHg
CC(C)(C)c1ccc(CNc2ccc(C(=O)O)nc2)cc1,BP,Rattus norvegicus [1],<20 mmHg
COC(=O)c1ccc(NCc2ccc(Cl)cc2)cn1,BP,Rattus norvegicus [8],>60 mmHg
O=C(O)c1ccc(NCc2cccnc2)cn1,BP,Rattus norvegicus [8],<20 mmHg
O=C(O)c1ccc(NCc2ccc(Cl)cc2)cn1,BP,Rattus norvegicus [8],>40 mmHg
O=C(O)c1ccc(NCc2ccc(C(F)(F)F)cc2)cn1,BP,Rattus norvegicus [1],>40 mmHg
O=C(O)c1ccc(NCCCc2ccccc2)cn1,BP,Rattus norvegicus [8],>40 mmHg
COc1cccc(CN(C)c2ccc(C(=O)O)nc2)c1,BP,Rattus norvegicus [1],>20 mmHg
O=C(Nc1ccc(C(=O)O)nc1)c1ccccc1,BP,Rattus norvegicus [8],>20 mmHg
OCc1ccc(NCc2ccc(F)cc2)cn1,BP,Rattus norvegicus [1],>80 mmHg
O=C(O)c1ccc(NCc2cccc(Cl)c2)cn1,HR,Canis familiaris [13],11
same,MBP,Canis familiaris [14],-9
same,HR,Canis familiaris [15],11
same,BP,Rattus norvegicus [8],>60 mmHg
same,MBP,Canis familiaris [9],-15
same,Maximum change in heart rate,Canis familiaris [6],16
same,MBP,Canis familiaris [16],-4
O=Cc1ccc(NCc2ccc(F)cc2)cn1,BP,Rattus norvegicus [1],>80 mmHg
O=C(O)c1ccc(NCCc2ccccc2)cn1,BP,Rattus norvegicus [1],>20 mmHg
COc1ccc(CNc2ccc(C(=O)O)nc2)cc1F,BP,Rattus norvegicus [1],>20 mmHg
